# Test results: BindingDB's records for doi:10.1016/j.bmcl.2018.12.060 (Yanbian University College of Pharmacy, 2019)
# Target: Hypoxia-inducible factor 1-alpha (Homo sapiens, UniProt Q16665)
# Test: Inhibition of HIF1alpha transcriptional activity in human Hep3B cells after 24 hrs in hypoxic condition by HRE-dual luciferase reporter gene assay
# Method in brief: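 Hep3B cells transiently co-transfected with pGL3-HRE-luciferase and pRL-CMV, after 24 h incubated under hypoxia with or without compound; luciferase activity measured after 24 h, ursolic acid as positive control; mean ± SD of three independent experiments.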
# Sequence of Hypoxia-inducible factor 1-alpha (Q16665 whole entry): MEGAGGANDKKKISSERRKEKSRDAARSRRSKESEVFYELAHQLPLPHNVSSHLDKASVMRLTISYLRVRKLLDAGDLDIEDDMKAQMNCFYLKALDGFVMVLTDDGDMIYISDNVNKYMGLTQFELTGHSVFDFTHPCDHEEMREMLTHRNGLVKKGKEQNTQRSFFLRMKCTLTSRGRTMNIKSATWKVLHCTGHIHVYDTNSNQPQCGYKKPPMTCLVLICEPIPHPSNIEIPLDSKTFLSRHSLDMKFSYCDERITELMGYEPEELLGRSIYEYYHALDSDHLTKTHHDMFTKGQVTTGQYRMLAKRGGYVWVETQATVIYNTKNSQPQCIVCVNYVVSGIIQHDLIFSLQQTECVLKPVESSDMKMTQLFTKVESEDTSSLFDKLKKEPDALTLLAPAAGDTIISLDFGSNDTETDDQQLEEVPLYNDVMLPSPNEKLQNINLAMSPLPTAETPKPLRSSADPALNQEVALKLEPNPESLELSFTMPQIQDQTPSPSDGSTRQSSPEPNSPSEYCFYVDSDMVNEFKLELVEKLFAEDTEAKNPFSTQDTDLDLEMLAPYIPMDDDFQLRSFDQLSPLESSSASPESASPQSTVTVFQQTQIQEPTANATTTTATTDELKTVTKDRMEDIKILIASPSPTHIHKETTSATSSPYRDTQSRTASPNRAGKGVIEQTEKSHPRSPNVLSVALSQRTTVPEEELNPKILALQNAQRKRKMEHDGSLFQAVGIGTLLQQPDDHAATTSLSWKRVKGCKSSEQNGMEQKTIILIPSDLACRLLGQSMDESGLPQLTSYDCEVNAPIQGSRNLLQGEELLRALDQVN
row,SMILES,IC50 [µM]
1,CCCCCOC(=O)[C@]12CC[C@@H](C)[C@H](C)[C@H]1C1=CC[C@@H]3[C@@]4(C)CC/C(=N\NC(=N)N)C(C)(C)[C@@H]4CC[C@@]3(C)[C@]1(C)CC2,> 100
2,C[C@H]1[C@H](C)CC[C@]2(C(=O)O)CC[C@]3(C)C(=CC[C@@H]4[C@@]5(C)CC(=C\c6ccccc6Cl)/C(=N\NC(=N)N)C(C)(C)[C@@H]5CC[C@]43C)[C@H]12,> 100
3,C[C@H]1[C@H](C)CC[C@]2(C(=O)O)CC[C@]3(C)C(=CC[C@@H]4[C@@]5(C)CC(=C\c6ccc([N+](=O)[O-])cc6)/C(=N\NC(=N)N)C(C)(C)[C@@H]5CC[C@]43C)[C@H]12,> 100
4,C[C@H]1[C@H](C)CC[C@]2(C(=O)O)CC[C@]3(C)C(=CC[C@@H]4[C@@]5(C)CC(=C\c6ccccc6Br)/C(=N\NC(=N)N)C(C)(C)[C@@H]5CC[C@]43C)[C@H]12,> 100
5,C[C@H]1[C@H](C)CC[C@]2(C(=O)O)CC[C@]3(C)C(=CC[C@@H]4[C@@]5(C)CC(=C\c6ccccc6F)/C(=N\NC(=N)N)C(C)(C)[C@@H]5CC[C@]43C)[C@H]12,> 100
6,C[C@H]1[C@H](C)CC[C@]2(C(=O)O)CC[C@]3(C)C(=CC[C@@H]4[C@@]5(C)CC(=C\c6ccc(F)cc6)/C(=N\NC(=N)N)C(C)(C)[C@@H]5CC[C@]43C)[C@H]12,> 100
7,C[C@H]1[C@H](C)CC[C@]2(C(=O)O)CC[C@]3(C)C(=CC[C@@H]4[C@@]5(C)CC[C@H](O)C(C)(C)[C@@H]5CC[C@]43C)[C@H]12 [3beta-hydroxyurs-12-en-28-oic acid],> 100
8,C[C@H]1[C@H](C)CC[C@]2(C(=O)O)CC[C@]3(C)C(=CC[C@@H]4[C@@]5(C)CC(=C\c6cccc7ccccc67)/C(=N\NC(=N)N)C(C)(C)[C@@H]5CC[C@]43C)[C@H]12,> 100
9,C[C@H]1[C@H](C)CC[C@]2(C(=O)O)CC[C@]3(C)C(=CC[C@@H]4[C@@]5(C)CC(=C\c6cccc(Cl)c6)/C(=N\NC(=N)N)C(C)(C)[C@@H]5CC[C@]43C)[C@H]12,> 100
10,C[C@H]1[C@H](C)CC[C@]2(C(=O)O)CC[C@]3(C)C(=CC[C@@H]4[C@@]5(C)CC(=C\c6cccc(F)c6)/C(=N\NC(=N)N)C(C)(C)[C@@H]5CC[C@]43C)[C@H]12,> 100
11,Cc1ccc(/C=C2\C[C@]3(C)[C@H]4CC=C5[C@@H]6[C@@H](C)[C@H](C)CC[C@]6(C(=O)O)CC[C@@]5(C)[C@]4(C)CC[C@H]3C(C)(C)\C2=N\NC(=N)N)cc1,> 100

# Continued, values first:
row,IC50 [µM],SMILES
1,88.8,C[C@H]1[C@H](C)CC[C@]2(C(=O)O)CC[C@]3(C)C(=CC[C@@H]4[C@@]5(C)CC/C(=N\NC(N)=S)C(C)(C)[C@@H]5CC[C@]43C)[C@H]12
2,> 100,CCOC(=O)[C@]12CC[C@@H](C)[C@H](C)[C@H]1C1=CC[C@@H]3[C@@]4(C)CC/C(=N\NC(=N)N)C(C)(C)[C@@H]4CC[C@@]3(C)[C@]1(C)CC2
3,90.4,C[C@H]1[C@H](C)CC[C@]2(C(=O)O)CC[C@]3(C)C(=CC[C@@H]4[C@@]5(C)CC(=C\c6ccc(Cl)cc6Cl)/C(=N\NC(=N)N)C(C)(C)[C@@H]5CC[C@]43C)[C@H]12
4,40.5,C[C@H]1[C@H](C)CC[C@]2(C(=O)OCc3ccc(Cl)cc3Cl)CC[C@]3(C)C(=CC[C@@H]4[C@@]5(C)CC/C(=N\NC(=N)N)C(C)(C)[C@@H]5CC[C@]43C)[C@H]12
5,> 100,C[C@H]1[C@H](C)CC[C@]2(C(=O)O)CC[C@]3(C)C(=CC[C@@H]4[C@@]5(C)CC(=C\c6ccco6)/C(=N\NC(=N)N)C(C)(C)[C@@H]5CC[C@]43C)[C@H]12
6,> 100,C[C@H]1[C@H](C)CC[C@]2(C(=O)O)CC[C@]3(C)C(=CC[C@@H]4[C@@]5(C)CC(=C\c6c(Cl)cccc6Cl)/C(=N\NC(=N)N)C(C)(C)[C@@H]5CC[C@]43C)[C@H]12
7,> 100,C[C@H]1[C@H](C)CC[C@]2(C(=O)O)CC[C@]3(C)C(=CC[C@@H]4[C@@]5(C)CC/C(=N\NC(=N)N)C(C)(C)[C@@H]5CC[C@]43C)[C@H]12
8,6.7,COC(=O)[C@]12CC[C@@H](C)[C@H](C)[C@H]1C1=CC[C@@H]3[C@@]4(C)CC/C(=N\NC(=N)N)C(C)(C)[C@@H]4CC[C@@]3(C)[C@]1(C)CC2
9,37.8,C[C@H]1[C@H](C)CC[C@]2(C(=O)O)CC[C@]3(C)C(=CC[C@@H]4[C@@]5(C)CC(=C\c6ccccc6)/C(=N\NC(=N)N)C(C)(C)[C@@H]5CC[C@]43C)[C@H]12
10,10.3,Cc1ccc(COC(=O)[C@]23CC[C@@H](C)[C@H](C)[C@H]2C2=CC[C@@H]4[C@@]5(C)CC/C(=N\NC(=N)N)C(C)(C)[C@@H]5CC[C@@]4(C)[C@]2(C)CC3)cc1
11,22.8,C[C@H]1[C@H](C)CC[C@]2(C(=O)O)CC[C@]3(C)C(=CC[C@@H]4[C@@]5(C)CC(=C\c6cccs6)/C(=N\NC(=N)N)C(C)(C)[C@@H]5CC[C@]43C)[C@H]12
12,21.1,C[C@H]1[C@H](C)CC[C@]2(C(=O)OCc3ccc(Cl)cc3)CC[C@]3(C)C(=CC[C@@H]4[C@@]5(C)CC/C(=N\NC(=N)N)C(C)(C)[C@@H]5CC[C@]43C)[C@H]12
13,13.3,C[C@H]1[C@H](C)CC[C@]2(C(=O)OCc3c(Cl)cccc3Cl)CC[C@]3(C)C(=CC[C@@H]4[C@@]5(C)CC/C(=N\NC(=N)N)C(C)(C)[C@@H]5CC[C@]43C)[C@H]12
14,30.3,C[C@H]1[C@H](C)CC[C@]2(C(=O)OCc3cccc(Cl)c3)CC[C@]3(C)C(=CC[C@@H]4[C@@]5(C)CC/C(=N\NC(=N)N)C(C)(C)[C@@H]5CC[C@]43C)[C@H]12
15,75.4,C[C@H]1[C@H](C)CC[C@]2(C(=O)O)CC[C@]3(C)C(=CC[C@@H]4[C@@]5(C)CC(=C\c6cccc(Br)c6)/C(=N\NC(=N)N)C(C)(C)[C@@H]5CC[C@]43C)[C@H]12
16,13.3,C[C@H]1[C@H](C)CC[C@]2(C(=O)O)CC[C@]3(C)C(=CC[C@@H]4[C@@]5(C)CC/C(=N\NC(N)=O)C(C)(C)[C@@H]5CC[C@]43C)[C@H]12
